{"data": "Experimental data collected from several papers", "target": "Cytochrome P450 3A4 (CYP3A4, Homo sapiens, UniProt P08684)", "observed": "enzyme activity", "mode": "inhibitor", "note": "Compare with care: the assays were run in different laboratories."}
{"Structure (SMILES)": "COc1ccc2c(Cc3ccccc3F)c3n(c(=O)c2c1OC)CCc1cc2c(cc1-3)OCO2", "measurement": "IC50", "value": "2700 nM"}
{"Structure (SMILES)": "Cc1ccc2nc(-c3ccccc3)c(CNc3ccc(F)cc3)n2c1", "measurement": "IC50", "value": "270 nM"}
{"Structure (SMILES)": "CCc1cc(/C(C)=N/OCc2ccc(C3CCCCC3)c(C(F)(F)F)c2)ccc1CN1CC(C(=O)O)C1", "system": "human, liver microsomes", "conditions": "20 min, testosterone probe", "measurement": "IC50", "value": "600 nM"}
{"Structure (SMILES)": "CCCCC1=NC2(CCCC2)C(=O)N1Cc1ccc(-c2ccccc2S(=O)(=O)Nc2noc(C)c2C)c(COCC)c1", "measurement": "Ki", "value": "6330 nM"}
{"Structure (SMILES)": "Nc1nc(N)c2nc(C(=O)NCc3cccc(C(F)(F)F)c3)cnc2n1", "test": "luciferase", "measurement": "IC50", "value": "13800 nM"}
{"Structure (SMILES)": "O=C(NCCN1CCCC1)c1cc(-c2ccc(CN3CCOCC3)cc2)nc2ccc(F)cc12", "system": "human, liver microsomes", "conditions": "midazolam probe", "measurement": "IC50", "value": "> 100000 nM"}
{"Structure (SMILES)": "COc1cc2c(c(OC)c1OC)-c1c(cc3c(c1OC)OCO3)C[C@H](C)[C@](C)(O)[C@H]2OC(=O)c1ccccc1", "conditions": "15 min, pH 7.4", "measurement": "IC50", "value": "140 nM"}
{"Structure (SMILES)": "COC(=O)C1CCN(C(=O)c2ccc(SCc3cnc4nc(N)nc(N)c4n3)nc2)CC1", "test": "luciferase", "measurement": "IC50", "value": "11700 nM"}
{"Structure (SMILES)": "CC1=CC(=O)C(C(C)C)=CC1=O", "test": "fluorescence", "conditions": "pH 7.4", "measurement": "IC50", "value": "1200 nM"}
{"Structure (SMILES)": "Nc1nc(N)c2nc(CNc3ccc(C(=O)c4ccccc4)cc3)cnc2n1", "test": "luciferase", "measurement": "IC50", "value": "43700 nM"}
{"Structure (SMILES)": "COc1ccn2c(Nc3ccccc3F)c(-c3ccncn3)nc2c1", "measurement": "IC50", "value": "270 nM"}
{"Structure (SMILES)": "COc1ccc2c(Cc3ccccc3F)c3[n+](cc2c1OC)CCc1cc2c(cc1-3)OCO2", "measurement": "IC50", "value": "800 nM"}
